Calls of active or inactive are those of the source. The rule behind the calls is not given here.
Assays:
[1] = Cytotoxicity against human HuH7 cells assessed as reduction in rRNA levels incubated for 5 days by RT-PCR assay; assay type: cell-based, Huh-7; conditions: for CC50: huh-7, 120 h
Outline: (§1)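 Huh-7 clone B cells carrying HCV replicon RNA, seeded at 3000 cells/well; compounds added in dose response in triplicate right after seeding. Incubated 5 days at 37 °C, 5% CO₂. Total RNA extracted; replicon RNA and rRNA internal control co-amplified by one-step multiplex real-time RT-PCR. Antiviral effect taken as ΔCt versus no-drug control; cytotoxicity read from rRNA reduction.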

[2] = system: Hepatitis C virus; assay: Antiviral activity against HCV infected in human HuH7 cells assessed as reduction in replicon RNA levels incubated for 5 days by RT-PCR assay; assay type: functional, organism-based, Hepacivirus hominis; conditions: Huh-7, 120 h; outline: as §1
[3] = system: CCRF-CEM; assay: (§2) Cytotoxicity against human CEM cells assessed as reduction in cell viability incubated for 5 days by Cell-titer 96 aqueous one solution cell proliferation assay; assay type: cell-based; conditions: ccrf-cem, 120 h
[4] = system: PBMC; assay: (§3) Cytotoxicity against human PBMC assessed as reduction in cell viability incubated for 5 days by Cell-titer 96 aqueous one solution cell proliferation assay; assay type: cell-based; conditions: pbmc, 120 h
[5] = system: Vero; assay: (§4) Cytotoxicity against African green monkey Vero cells assessed as reduction in cell viability incubated for 5 days by Cell-titer 96 aqueous one solution cell proliferation assay; assay type: cell-based; conditions: chlorocebus sabaeus, vero, 120 h
[6] = as §4; assay type: cell-based; conditions: chlorocebus sabaeus, Vero cells
[7] = as §3; assay type: cell-based; conditions: PBMC
[8] = as §2; assay type: cell-based, CCRF-CEM; conditions: CEM cells (CCRF-CEM)
[9] = system: HepG2; assay: Mitochondrial toxicity in human HepG2 cells assessed as effect on nuclear beta-actin DNA level incubated for 14 days by real-time PCR method; assay type: cell-based; conditions: hepg2, 336 h
Outline: (§5)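 HepG2 cells in DMEM with 4.5 g/L glucose and 10% heat-inactivated FBS, seeded at 5000 cells/well on collagen; compounds added 1 day later at final 1–50 μM. Medium and compound renewed every 3–4 days for 14 days; duplicates in two independent experiments. COXII mtDNA and nuclear β-actin DNA measured by real-time PCR, normalised to untreated control; IC₅₀ calculated.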

[10] = system: HepG2; assay: Mitochondrial toxicity in human HepG2 cells assessed as effect on mitochondrial cytochrome c oxidase subunit 2 DNA level incubated for 14 days by real-time PCR method; assay type: cell-based; conditions: hepg2, 336 h; outline: as §5
[11] = system: HepG2; assay: Mitochondrial toxicity in human HepG2 cells assessed as induction of lactic acid levels at 10 uM incubated for 14 days; assay type: cell-based; conditions: hepg2, 336 h
Outline: (§6)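 After 14 days of HepG2 exposure to compound (same culture regimen as the mtDNA assay), lactic acid in culture supernatant quantified with a D-/L-lactic acid kit by absorbance. Results expressed as % lactic acid over % nuclear DNA (β-actin control); mean of triplicates from a single plate.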

[12] = system: HepG2; assay: Mitochondrial toxicity in human HepG2 cells assessed as induction of lactic acid levels at 50 uM incubated for 14 days; assay type: cell-based; conditions: hepg2, 336 h; outline: as §6
[13] = system: HepG2; assay: Mitochondrial toxicity in human HepG2 cells assessed as induction of lactic acid levels at 1 uM incubated for 14 days; assay type: cell-based; conditions: hepg2, 336 h; outline: as §6
[14] = system: Hepacivirus hominis; assay: Inhibition of HCV C-terminal His-tagged NS5Bdelta21 enzyme assessed as induction of pausing at sites of GMP incorporation during NS5B-mediated RNA polymerization using [32P]-GpG primer, RNA template and rNTP nucleotide mix incubated for 120 mins by PAGE method
Outline: (§7)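 Purified NS5BΔ21 (C-terminal His tag), 1 μM, at 30 °C with 1 μM 20-mer RNA template and 1 μM ³²P-GpG primer. Buffer was 40 mM Tris pH 7.5, 6 mM NaCl, 2 mM MgCl₂. Started with 10 μM NTP mix, 1 μM competing NTP and triphosphate inhibitor at 0–100 μM. Stopped at 120 min with EDTA/formamide. Products run on 20% denaturing PAGE and quantified; IC₅₀ calculated.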

[15] = system: Hepatocyte; assay: (§8) Drug level in human primary hepatocytes treated with 50 uM Ethyl 3-(2-(((R)-(((2R,3R,4R,5R)-5-(2,6-Diamino-9H-purin-9-yl)-3,4-dihydroxy-4-methyltetrahydrofuran-2-yl)methoxy)(((S)-1-ethoxy-1-oxopropan-2-yl)amino)phosphoryl)oxy)phenyl)-propanoate assessed as compound formation incubated for 4 hrs at 37 degC by LC-MS/MS method; assay type: ADME, cell-based
Outline: (§9)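 Freshly plated primary human hepatocytes seeded at 1 × 10⁶ per well and acclimated overnight, then given 50 μM compound for 4 h at 37 °C. After two ice-cold PBS washes, extraction ran overnight at −20 °C in 70% methanol with 20 nM ddATP. Dried extracts went to LC–MS/MS for intracellular metabolites, as three replicates from one plate, ±SD.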

[16] = (§10) Drug level in human HuH7 cells treated with 50 uM Isopropyl 3-(2-(((S)-(((2R,3S,4R,5R)-5-(2,6-Diamino-9H-purin-9-yl)-3,4-dihydroxy-4-methyltetrahydrofuran-2-yl)methoxy)-(((S)-1-isopropoxy-1-oxopropan-2-yl)amino)phosphoryl)oxy)-phenyl)propanoate 15c(Sp) and Isopropyl 3-(2-(((R)-(((2R,3S,4R,5R)-5-(2,6-Diamino-9H-purin-9-yl)-3,4-dihydroxy-4-methyltetrahydrofuran-2-yl)methoxy)(((S)-1-isopropoxy-1-oxopropan-2-yl)amino)phosphoryl)oxy)phenyl)propanoate assessed as compound formation incubated for 4 hrs at 37 degC by LC-MS/MS method; assay type: ADME, cell-based; conditions: huh-7, 4 h
Outline: (§11)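 Huh-7 cells seeded at 1 × 10⁶ per well and exposed to 50 μM compound after attachment, 4 h at 37 °C. Cells washed twice with ice-cold PBS, then extracted overnight at −20 °C in 70% methanol containing 20 nM ddATP. Supernatants were dried and analysed by LC–MS/MS for parent nucleoside and its mono-, di- and triphosphates (pmol/10⁶ cells).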

[17] = system: Hepatocyte; assay: Drug level in human primary hepatocytes treated with 50 uM beta-D-2,6-diaminopurine nucleoside assessed as compound formation incubated for 4 hrs at 37 degC by LC-MS/MS method; assay type: ADME, cell-based; outline: as §9
[18] = system: Hepatocyte; assay: as §10, with “primary hepatocytes” for “HuH7 cells”; assay type: ADME, cell-based; outline: as §9
[19] = Drug level in human HuH7 cells treated with 50 uM beta-D-2,6-diaminopurine nucleoside assessed as compound formation incubated for 4 hrs at 37 degC by LC-MS/MS method; assay type: ADME, cell-based; conditions: huh-7, 4 h; outline: as §11
[20] = as §8, with “HuH7 cells” for “primary hepatocytes”; assay type: ADME, cell-based; conditions: huh-7, 4 h; outline: as §11
[21] = system: Hepacivirus hominis; assay: Inhibition of HCV C-terminal His-tagged NS5Bdelta21 enzyme assessed as reduction in NS5B-mediated RNA polymerization using [32P]-GpG primer, RNA template and rNTP nucleotide mix incubated for 120 mins by PAGE method
Outline: as §7, with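 “μM.” for “μM. Stopped at 120 min with EDTA/formamide.”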

[22] = system: HepG2; assay: Toxicity in human HepG2 cells assessed as increase in cell death at 10 uM; assay type: cell-based; conditions: hepg2, 10 µM

| Compound | CC50 [1] | EC50 [2] | EC90 [2] | CC50 [3] | CC50 [4] | CC50 [5] | further results |
| --- | --- | --- | --- | --- | --- | --- | --- |
| CC(C)OC(=O)CCc1ccccc1O[P@@](=O)(N[C@@H](C)C(=O)OC(C)C)OC[C@H]1O[C@@H](n2cnc3c(N)nc(N)nc32)[C@](C)(O)[C@H]1O | > 10 µM | 1 µM | 2.7 µM | > 100 µM | – | – | – |
| CCOC(=O)CCc1ccccc1O[P@](=O)(N[C@@H](C)C(=O)OCC)OC[C@H]1O[C@@H](n2cnc3c(N)nc(N)nc32)[C@](C)(O)[C@H]1O | – | 2.7 µM | 8.7 µM | – | > 100 µM | – | – |
| CCOC(=O)[C@H](C)N[P@](=O)(OC[C@H]1O[C@@H](n2cnc3c(N)nc(N)nc32)[C@](C)(O)[C@H]1O)Oc1ccccc1CCC(=O)OC(C)C | > 10 µM | 9.1 µM | 26 µM | – | – | – | – |
| CCOC(=O)[C@H](C)NP(=O)(OC[C@H]1O[C@@H](n2cnc3c(N)nc(N)nc32)[C@](C)(O)[C@H]1O)Oc1ccccc1CCC(=O)OC(C)C (stereo partly drawn) | – | 1.7 µM | 8 µM | – | – | > 100 µM | – |
| CCOC(=O)CCc1ccccc1OP(=O)(OC[C@H]1O[C@@H](n2cnc3c(N)nc(N)nc32)[C@](C)(O)[C@@H]1O)Oc1ccccc1CCC(=O)OCC | – | > 10 µM | > 10 µM | – | – | – | CC50 at 120 h [6]: 90 µM; CC50 at 120 h [7]: 64 µM; CC50 at 120 h ([1]; HuH7 cells): > 10 µM; CC50 at 120 h [8]: 25 µM |
| CCOC(=O)CCc1ccccc1O[P@@](=O)(N[C@@H](C)C(=O)OC(C)C)OC[C@H]1O[C@@H](n2cnc3c(N)nc(N)nc32)[C@](C)(O)[C@H]1O | – | 2.4 µM | 8.2 µM | – | – | > 100 µM | – |
| CCOC(=O)CCc1ccccc1OP(=O)(N[C@@H](C)C(=O)OCC)OC[C@H]1O[C@@H](n2cnc3c(N)nc(N)nc32)[C@]2(C)OC(=O)O[C@@H]12 (stereo partly drawn) | > 10 µM | 2.8 µM | 8.5 µM | > 100 µM | > 100 µM | > 100 µM | – |
| Nc1ccn([C@@H]2CS[C@H](CO)O2)c(=O)n1 [LAMIVUDINE] | – | – | – | – | – | – | CC50 [9]: > 10 µM; CC50 [10]: > 10 µM; Activity [11]: 91% |
| CCOC(=O)[C@H](C)N[P@@](=O)(OC[C@H]1O[C@@H](n2cnc3c(N)nc(N)nc32)[C@](C)(O)[C@H]1O)Oc1ccccc1CCC(=O)OC(C)C | – | 1.4 µM | 6.9 µM | > 100 µM | > 100 µM | – | – |
| CCOC(=O)[C@H](C)NP(=O)(OC[C@H]1O[C@@H](n2cnc3c(N)nc(N)nc32)[C@](C)(O)[C@@H]1O)Oc1ccccc1 (stereo partly drawn) | > 10 µM | 0.9 µM | 4 µM | > 100 µM | > 100 µM | > 100 µM | CC50 [9]: > 50 µM; Activity [12]: 90%; CC50 [10]: > 50 µM; Activity [11]: 140%; Activity [13]: 100% |
| C[C@@]1(O)[C@H](O)[C@@H](COP(=O)(O)OP(=O)(O)OP(=O)(O)O)O[C@H]1n1cnc2c(=O)[nH]c(N)nc21 [INX-09114] | – | – | – | – | – | – | inhibition [14]: Active; Drug metabolism [15]: metabolite_detected; Drug metabolism [16]: metabolite_detected; Drug metabolism [17]: metabolite_detected; Drug metabolism [18]: metabolite_detected; Drug metabolism [19]: metabolite_detected; Drug metabolism [20]: metabolite_detected; inhibition [21]: Dose-dependent effect |
| CCOC(=O)CCc1ccccc1O[P@](=O)(N[C@@H](C)C(=O)OC(C)C)OC[C@H]1O[C@@H](n2cnc3c(N)nc(N)nc32)[C@](C)(O)[C@H]1O | > 10 µM | 4.7 µM | 9.7 µM | > 100 µM | > 100 µM | – | – |
| Nc1ccn([C@H]2CC[C@@H](CO)O2)c(=O)n1 [ZALCITABINE] | – | – | – | – | – | – | CC50 [9]: < 10 µM; CC50 [10]: < 10 µM; Activity [11]: 220% |
| COc1nc(N)nc2c1ncn2[C@@H]1O[C@H](COP(=O)(N[C@@H](C)C(=O)OCC(C)(C)C)Oc2cccc3ccccc23)[C@@H](O)[C@@]1(C)O (stereo partly drawn) [BMS-986094] | 0.8 µM | 0.02 µM | 0.04 µM | 8.7 µM | 4.7 µM | 14 µM | CC50 [9]: < 1 µM; CC50 [10]: 4.7 µM; Activity [22]: Toxic; Activity [13]: 190% |
| CCOC(=O)CCc1ccccc1OP(=O)(N[C@@H](C)C(=O)OC(C)C)OC[C@H]1O[C@@H](n2cnc3c(N)nc(N)nc32)[C@](C)(O)[C@H]1O (stereo partly drawn) | – | 2.2 µM | 9 µM | – | – | – | – |
| C[C@@]1(O)[C@H](O)[C@@H](CO)O[C@H]1n1cnc2c(N)nc(N)nc21 | > 33 µM | 5.4 µM | > 10 µM | > 100 µM | > 100 µM | > 100 µM | CC50 [9]: > 50 µM; Activity [12]: 110%; CC50 [10]: > 50 µM; Activity [11]: 170%; Activity [13]: 110% |
| CC(C)OC(=O)CCc1ccccc1O[P@](=O)(N[C@@H](C)C(=O)OC(C)C)OC[C@H]1O[C@@H](n2cnc3c(N)nc(N)nc32)[C@](C)(O)[C@H]1O | – | 0.9 µM | 2.8 µM | 40 µM | > 100 µM | – | – |
| CCOC(=O)CCc1ccccc1OP(=O)(N[C@@H](C)C(=O)OCC)OC[C@H]1O[C@@H](n2cnc3c(N)nc(N)nc32)[C@](C)(O)[C@H]1O (mixture of isomers) | > 10 µM | 2.3 µM | 7.3 µM | > 100 µM | – | – | – |
